Source: paper PMC4257110 (International Journal of Nanomedicine, 2014)
Converted amounts (≈) assume the structure as drawn.

Tests used:
[1] = assay type: physicochemical; conditions: PLGA NPs loaded with TS IIA, Sal B, PNS; PLGA L:G 50:50; RP-HPLC
Method in brief: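 Free drug: a dialysis bag (8–14 kDa cutoff) holding 2 mL saline with 0.2% SDS was placed in 25 mL nanosuspension for 12 h, and the bag contents were assayed by HPLC. Total drug: 1 mL nanosuspension dissolved in acetonitrile, extracted with methanol, 0.22-μm filtered. C18 column, 25°C, acetonitrile/0.05% phosphoric acid gradient, 1.0 mL/min, 203 nm (PNS) or 280 nm (TS IIA, Sal B). EE calculated from free and total drug.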

[2] = Pharmacokinetics of TS IIA, Sal B and PNS; assay type: in vivo, guinea pigs; conditions: RW administration, NPs versus compound solution, not dose-normalised
Method in brief: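 Guinea pigs (250–300 g; 78, two groups) received round-window dosing of loaded PLGA NPs (12.43 μg/kg TS IIA, 766.38 μg/kg Sal B, 1.05/2.08/2.31 mg/kg R1/Rg1/Rb1) or solution in ethanol/glycerol/PEG 400 2:1:2 (0.73, 8, 3.13/4.38/3.82 mg/kg); saline blank. At 0.17–36 h under anesthesia, perilymph was drawn through the RWM and plasma taken from cardiac blood. Acetic ether (TS IIA, Sal B) or methanol (PNS) extraction, HPLC; n=3.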

[3] = In vitro release of TS IIA, Sal B and PNS from PLGA NPs and of free drugs; assay type: physicochemical; conditions: saline containing 0.2% SDS, dialysis, 37°C; for released from NPs: PLGA NPs loaded with TS IIA, Sal B, PNS, within 72 hours; for free drug released: free drugs (control), first 6 hours
Method in brief: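 Dialysis release: a sealed bag with sample dispersed in 2.0 mL saline plus 0.2% (w/v) SDS was immersed in 30 mL of the same medium at 37°C with horizontal shaking at 100 rpm. 1 mL of medium was withdrawn at set intervals and drug content measured by HPLC.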

[4] = Maximum solubility in mixed solvents; assay type: physicochemical; conditions: mixed solvents (ethanol/glycerol/PEG 400 = 2:1:2), organic solvent or mixture
[5] = assay type: in vivo, guinea pigs
[6] = In vitro release of coumarin-6 from PLGA NPs; assay type: physicochemical; conditions: PBS (pH 7.4), 72 hours, 37°C
Method in brief: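 A dialysis bag holding 3.0 mL nanosuspension plus 2.0 mL PBS pH 7.4 sat in 15 mL PBS pH 7.4 at 37°C, stirred at 100 rpm. At set time points 1 mL of medium was withdrawn and replaced with fresh medium, and coumarin-6 was quantified by HPLC.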

[7] = PL, guinea pigs, RW administration, NPs versus solution

entrapment efficiency of the NPs [1] [%] | AUC0–t in the PL, NPs greater compared with compound solution [2] [fold] | Cmax in the PL, NPs higher compared with compound solution [2] [fold] | released from NPs [3] | free drug released [3] [%] | solubility [4] [µg/mL] | AUC0–t in PL, NPs higher than coumarin-6 solution [5, 7] [fold] | Cmax in PL, NPs higher than coumarin-6 solution [5, 7] [fold] | time up to which coumarin-6 was found in the PL ([5]; RW administration of coumarin-6 NPs) | time after which no coumarin-6 was detected in PL ([5]; RW administration of coumarin-6 solution) [h] | coumarin-6 detected in the plasma ([5]; plasma of several guinea pigs, RW administration of coumarin-6 NPs or solution) | in vitro cumulative release of coumarin-6 from the NPs [6] [%] | Compound
37.87 | 4.0 | 14.4 | completely released | > 79 |  |  |  |  |  |  |  | CC(C)=CCC[C@](C)(O[C@@H]1O[C@H](CO)[C@@H](O)[C@H](O)[C@H]1O)[C@H]1CC[C@]2(C)[C@@H]1[C@H](O)C[C@@H]1[C@@]3(C)CC[C@H](O)C(C)(C)[C@@H]3[C@@H](O[C@@H]3O[C@H](CO)[C@@H](O)[C@H](O)[C@H]3O[C@@H]3OC[C@@H](O)[C@H](O)[C@H]3O)C[C@]12C [R1, notoginsenoside R1]
93.56 | 7.1 | 16.7 | 76.0% | > 79 |  |  |  |  |  |  |  | CC(C)=CCC[C@](C)(O[C@@H]1O[C@H](CO[C@@H]2O[C@H](CO)[C@@H](O)[C@H](O)[C@H]2O)[C@@H](O)[C@H](O)[C@H]1O)[C@H]1CC[C@]2(C)[C@@H]1[C@H](O)C[C@@H]1[C@@]3(C)CC[C@H](O[C@@H]4O[C@H](CO)[C@@H](O)[C@H](O)[C@H]4O[C@@H]4O[C@H](CO)[C@@H](O)[C@H](O)[C@H]4O)C(C)(C)[C@@H]3CC[C@]12C [Rb1, ginsenoside Rb1]
44.98 | 3.1 | 10.0 | 76.2% | > 79 |  |  |  |  |  |  |  | CC(C)=CCC[C@](C)(O[C@@H]1O[C@H](CO)[C@@H](O)[C@H](O)[C@H]1O)[C@H]1CC[C@]2(C)[C@@H]1[C@H](O)C[C@@H]1[C@@]3(C)CC[C@H](O)C(C)(C)[C@@H]3[C@@H](O[C@@H]3O[C@H](CO)[C@@H](O)[C@H](O)[C@H]3O)C[C@]12C [Rg1, ginsenoside Rg1]
91.81 |  |  | 23.6% | > 79 | 1830 (≈ 6.22 mM) |  |  |  |  |  |  | Cc1coc2c1C(=O)C(=O)c1c-2ccc2c1CCCC2(C)C [TS IIA, tanshinone IIA]
 |  |  |  |  |  | 4.7 | 10.9 | up to 96 hours | 36 | An infinitesimal amount | < 2 | CCN(CC)c1ccc2cc(-c3nc4ccccc4s3)c(=O)oc2c1 [coumarin-6]
92.88 |  |  | 93.0% | > 79 |  |  |  |  |  |  |  | salvianolic acid B [Sal B]
